This is an account of results in PubChem BioAssay.

Structures are written as SMILES. Active and inactive are the calls of the source.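 Rule for the calls, unless noted: active = viability at or below 30% in both replicate assays; inconclusive = viability at or below 30% in just one of the two assays; inactive = the rest.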

Usually viability stands for a read-out of living cells in per cent, often relative to untreated cells. A word on the inhibition: it is the relative decrease from the control value, in per cent.

Assay [1] in a line: Her2 expression decrease, cell viability multiplex – SKBR3 breast tumor cells, AlphaScreen, ATP viability, primary screen (AID 461;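 active = Her2 level under about 52% in both replicate screens, with viability over 70% of control, limit read from the data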;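 for Her2 level: lower value means less Her2 protein in the cells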;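 for viability: percent of carrier control wells set as 100% viability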). The following applies: SKBR3 Her2 protein level, 18-24 h, measured here: SKBR3 viability, ATP luminescence, at 10 µM. On the technique in general: In Alpha technology, singlet oxygen from a donor bead excites a nearby acceptor bead.
For assay [2], the target named is Receptor tyrosine-protein kinase erbB-2 (Homo sapiens) (UniProt P04626). The description is as above. The conditions noted are these: 18-24 h, at 10 µM, stronger effect = lower value.
Assay [3] in a line: reduced viability of SK-BR-3 breast cancer cells – cell-based, 24 h, human, pilot screen (AID 572;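 active = viability at or below 10% of carrier control in both of two separate runs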;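 note: compound exposure lasted between 18 and 24 h rather than exactly 24 h; 100% = carrier-treated control wells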). The conditions noted are these: SK-BR-3 viability, CellTiter-Glo luminescence, at 10 µM, stronger effect = lower value. In general terms: ATP-based viability assays read luminescence as a measure of living cells.
Assay [4] is described as follows: HUVEC growth inhibition – cell-based, human, primary screen (AID 575).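 Note: 100% = median of untreated cell wells with 0.1% DMSO on each plate.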 The following applies: HUVEC proliferation, CellTiter-Glo luminescence, 72 h; at 10 µM; stronger effect = lower value. A digest of the protocol: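 Test system: primary human umbilical vein endothelial cells; medium: endothelial basal medium with 2% FBS plus growth supplements; dosing: 10 µM compound only; times: 72 h treatment at 37 °C; signal: CTG luminescence; read-out: % viability relative to median vehicle-well signal on each plate; control set: vehicle and MePR control wells; plate: 384-well, collagen-coated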

The nature of assay [5]: H69AR cell proliferation blockers – human, duplicate replicates, primary screen (AID 580;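 active = viability at or under a set limit in both replicates, limit being median viability minus 3 SD, cut at about 48% in these data, passing the limit was not always enough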;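 note: 100% = mean luminescence of untreated wells and 0% = no signal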). The following applies: H69AR lung tumor cells viability, ATP luminescence, 72 h; at 10 µM; stronger effect = lower value.
Assay [6] in a line: MRP1 drug-resistance reversers in H69AR cells – cell-based, doxorubicin co-treatment, pilot screen (AID 601;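 active = viability loss from added drug above about 55%, and viability with drug at most 40%, in both replicates, limit read from the data, passing the limit was not always enough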). The following applies: CellTiter-Glo, 72 h, at 10 µM; for differential viability (reversal): stronger effect = higher value.
Assay [7] can be described thus: yeast transport mutant growth inhibition pilot in 384-well plates, post-Golgi transport modulator project (AID 636; in the data active = inhibition above about 31%). The conditions noted are these: absorbance 615 nm, about 18 h, stronger effect = higher value.
A short description of assay [8]: growth suppression of yeast trafficking mutant, preliminary HTS, modulators of trafficking downstream of Golgi apparatus project, 1536-format plate, OD 615 nm (AID 637; in the data active = inhibition above about 30%). The conditions noted are these: yeast transport mutant growth, absorbance 615 nm, 18 h; stronger effect = higher value.
Where [9] appears, read: H69AR cells + 2 uM doxorubicin, measured here: viability with 2 uM doxorubicin, stronger effect = lower value.
Where [10] appears, read: H69AR cells, compound alone cytotoxicity.

Receptor tyrosine-protein kinase erbB-2 (Homo sapiens), sequence (P04626 whole entry, looked up): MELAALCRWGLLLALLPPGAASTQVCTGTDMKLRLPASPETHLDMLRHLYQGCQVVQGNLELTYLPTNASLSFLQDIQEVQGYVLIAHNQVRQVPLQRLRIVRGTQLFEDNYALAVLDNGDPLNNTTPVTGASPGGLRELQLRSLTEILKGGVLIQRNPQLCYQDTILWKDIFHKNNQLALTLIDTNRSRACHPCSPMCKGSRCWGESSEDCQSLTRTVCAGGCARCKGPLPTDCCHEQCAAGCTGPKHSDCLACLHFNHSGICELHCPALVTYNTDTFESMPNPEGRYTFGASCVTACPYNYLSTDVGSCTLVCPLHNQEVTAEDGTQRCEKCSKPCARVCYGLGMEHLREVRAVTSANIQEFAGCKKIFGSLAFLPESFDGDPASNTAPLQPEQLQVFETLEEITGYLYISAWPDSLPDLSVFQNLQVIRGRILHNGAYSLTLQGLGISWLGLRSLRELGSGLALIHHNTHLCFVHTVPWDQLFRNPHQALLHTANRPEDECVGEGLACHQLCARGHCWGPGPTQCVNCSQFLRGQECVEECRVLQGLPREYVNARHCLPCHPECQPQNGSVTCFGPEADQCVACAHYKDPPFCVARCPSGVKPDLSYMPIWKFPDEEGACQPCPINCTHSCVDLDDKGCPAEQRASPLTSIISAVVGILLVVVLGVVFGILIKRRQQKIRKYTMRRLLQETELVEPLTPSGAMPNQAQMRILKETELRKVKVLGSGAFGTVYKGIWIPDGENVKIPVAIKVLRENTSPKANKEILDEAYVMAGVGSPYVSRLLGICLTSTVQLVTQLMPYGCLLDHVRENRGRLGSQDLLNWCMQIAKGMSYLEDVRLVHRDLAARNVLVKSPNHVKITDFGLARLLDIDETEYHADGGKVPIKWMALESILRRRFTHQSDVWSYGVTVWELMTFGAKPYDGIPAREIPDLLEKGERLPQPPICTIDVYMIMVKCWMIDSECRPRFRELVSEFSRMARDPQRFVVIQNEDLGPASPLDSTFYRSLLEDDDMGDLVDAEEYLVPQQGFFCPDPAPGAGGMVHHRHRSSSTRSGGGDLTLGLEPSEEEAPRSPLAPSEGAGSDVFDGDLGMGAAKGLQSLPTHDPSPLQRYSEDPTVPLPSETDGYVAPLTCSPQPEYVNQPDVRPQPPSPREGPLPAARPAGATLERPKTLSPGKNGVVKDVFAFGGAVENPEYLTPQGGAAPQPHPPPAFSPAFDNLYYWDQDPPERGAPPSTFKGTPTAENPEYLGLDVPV

Regarding `COc1ccc(N(C(=O)c2ccco2)C(C(=O)NC2CCCC2)c2ccc(N(C)C)cc2)cc1OC` (stereo not given), the viability was 100% in assay [1]; 100% (inactive) in assay [3]; 91.2% (inactive) in assay [4]; 90% (inactive) in assay [5]; 105% in assay [6] (setting [9]); 90% in assay [6] (setting [10]). Besides, the Her2 level in assay [2] was 123% (inactive). Moreover, in assay [6] (H69AR cells + 2 uM doxorubicin), the differential viability (reversal) is -14.6% (inactive). The figures for the inhibition in assay [7] and in assay [8] were -1.3% (inactive) and -8.5% (inactive), respectively.
Turning to `COC(=O)CC1C(=O)NCCN1C(=O)NC1CCCCC1` (stereo not given), the viability is 94% in assay [1]; 94% (inactive) in assay [3]; 104% (inactive) in assay [4]; 98.8% (inactive) in assay [5]; 91.7% in assay [6] (setting [9]); 98.8% in assay [6] (setting [10]). Also, in assay [2], the Her2 level was 114% (inactive). The differential viability (reversal) in assay [6] (H69AR cells + 2 uM doxorubicin) is 7.06% (inactive). Moreover, the inhibition in assay [7] is -9.59% (inactive); in assay [8] it was -6.98% (inactive).
Take `CC(=O)N(CCN(C(C)=O)c1ccccc1)c1ccccc1`: the viability in assay [1] was 105%; in assay [3] it was 105% (inactive); in assay [4], 88.8% (inactive); in assay [5], 91.7% (inactive); in assay [6] (setting [9]), 80%; in assay [6] (setting [10]) it was 91.7%. Besides, in assay [2], the Her2 level was 93% (inactive). For the same molecule, in assay [6] (H69AR cells + 2 uM doxorubicin), the differential viability (reversal) was 11.7% (inactive). Also, the inhibition in assay [7] is -1.95% (inactive); in assay [8], -1.64% (inactive).
For `CC1CC(C)CN(CCCNC(=O)COc2cc(=O)n(C)c3ccccc23)C1` (stereo not given), the viability is 90% in assay [1]; 90% (inactive) in assay [3]; 85.3% (inactive) in assay [4]; 90.7% (inactive) in assay [5]; 74.2% in assay [6] (setting [9]); 90.7% in assay [6] (setting [10]). Further, the Her2 level in assay [2] was 88% (inactive). The differential viability (reversal) in assay [6] (H69AR cells + 2 uM doxorubicin) was 16.5% (inactive). Moreover, the inhibition is -3.73% (inactive) in assay [7] and -4.59% (inactive) in assay [8].
`Cc1cc(NC(=O)CCC(=O)N(CCc2ccccc2)C(C(=O)NC2CCCC2)c2ccco2)no1` (stereo not given): the viability in assay [1] is 85.5%; in assay [3], 85.5% (inactive); in assay [4], 79.2% (inactive); in assay [5] it was 99.2% (inactive); in assay [6] (setting [9]) it was 95.1%; in assay [6] (setting [10]) it was 99.2%. Moreover, the Her2 level in assay [2] was 99% (inactive). Also, the differential viability (reversal) in assay [6] (H69AR cells + 2 uM doxorubicin) was 4.1% (inactive). Moreover, the inhibition in assay [7] is 1.47% (inactive); in assay [8], -2.13% (inactive).
Turning to `Cn1c(=O)cc(OCC(=O)NCCCN2CCN(c3cccc(Cl)c3)CC2)c2ccccc21`, the viability was 85.5% in assay [1]; 85.5% (inactive) in assay [3]; 48.7% (inactive) in assay [4]; 63.7% (inactive) in assay [5]; 65.1% in assay [6] (setting [9]); 63.7% in assay [6] (setting [10]). For the same molecule, in assay [2], the Her2 level was 74.5% (inactive). The differential viability (reversal) in assay [6] (H69AR cells + 2 uM doxorubicin) is -1.39% (inactive). Besides, the inhibition in assay [7] is -6.53% (inactive); in assay [8], -2.62% (inactive).
For the molecule `CN(C)c1ccc(/C(=N\O)c2ccccc2)cc1`, the viability in assay [1] was 98.5%; in assay [3], 98.5% (inactive); in assay [4] it was 93.9% (inactive); in assay [5], 92.8% (inactive); in assay [6] (setting [9]), 90.3%; in assay [6] (setting [10]) it was 92.8%. Besides, in assay [2], the Her2 level is 114% (inactive). The differential viability (reversal) in assay [6] (H69AR cells + 2 uM doxorubicin) is 2.59% (inactive). For the same molecule, the inhibition in assay [7] is 0.13% (inactive); in assay [8] it was -13.5% (inactive).
Turning to `CCN(CC)CCCN(Cc1cc2cc(OC)ccc2[nH]c1=O)C(=O)Nc1ccccc1`, the viability in assay [1] was 90%; in assay [3], 90% (inactive); in assay [4] it was 65.8% (inactive); in assay [5], 77.7% (inactive); in assay [6] (setting [9]), 74.3%; in assay [6] (setting [10]) it was 77.7%. Besides, in assay [2], the Her2 level is 73% (inactive). The differential viability (reversal) in assay [6] (H69AR cells + 2 uM doxorubicin) is 3.46% (inactive). The inhibition is -5.73% (inactive) in assay [7] and -1.97% (inactive) in assay [8].
`Cc1cc2nc(C3CCN(CC4COc5ccccc5O4)CC3)[nH]c2cc1C` (stereo not given): the viability in assay [1] was 98.5%; in assay [3], 98.5% (inactive); in assay [4] it was 3.41% (active); in assay [5] it was 77.8% (inactive); in assay [6] (setting [9]), 55.2%; in assay [6] (setting [10]) it was 77.8%. Besides, the Her2 level in assay [2] was 87.5% (inactive). For the same molecule, the differential viability (reversal) in assay [6] (H69AR cells + 2 uM doxorubicin) was 22.7% (inactive). Moreover, the inhibition in assay [7] was -3.03% (inactive); in assay [8], 2.83% (inactive).
With `CC(=O)c1c(NCCc2ccccc2)cc(C)oc1=O`, the viability was 99.5% in assay [1]; 99.5% (inactive) in assay [3]; 119% (inactive) in assay [4]; 101% (inactive) in assay [5]; 91.5% in assay [6] (setting [9]); 101% in assay [6] (setting [10]). The Her2 level in assay [2] was 86% (inactive). Besides, in assay [6] (H69AR cells + 2 uM doxorubicin), the differential viability (reversal) is 9.25% (inactive). For the same molecule, the figures for the inhibition in assay [7] and in assay [8] were -2.57% (inactive) and -4.83% (inactive), respectively.
Take `CCNS(=O)(=O)c1ccc(S(=O)(=O)N(Cc2ccccn2)C2CCCCC2)cc1`: the viability was 102% in assay [1]; 102% (inactive) in assay [3]; 109% (inactive) in assay [4]; 88.9% (inactive) in assay [5]; 75.3% in assay [6] (setting [9]); 88.9% in assay [6] (setting [10]). Besides, the Her2 level in assay [2] was 87% (inactive). The differential viability (reversal) in assay [6] (H69AR cells + 2 uM doxorubicin) was 13.6% (inactive). The inhibition in assay [7] is -8.92% (inactive); in assay [8] it was -5.17% (inactive).
With `CC(C)CCNC(=O)NC(=O)CN1C(=O)NC2(CCCCC2)C1=O`, the viability is 90% in assay [1]; 90% (inactive) in assay [3]; 104% (inactive) in assay [4]; 96.9% (inactive) in assay [5]; 101% in assay [6] (setting [9]); 96.9% in assay [6] (setting [10]). The Her2 level in assay [2] is 120% (inactive). Also, the differential viability (reversal) in assay [6] (H69AR cells + 2 uM doxorubicin) is -4.12% (inactive). The inhibition in assay [7] is 1.32% (inactive); in assay [8] it was 10.9% (inactive).
Take `CCN(CC)S(=O)(=O)c1ccc2oc(SCc3ccc(F)cc3)nc2c1`: the viability in assay [1] was 93.5%; in assay [3], 93.5% (inactive); in assay [4], 68.5% (inactive); in assay [5], 80.1% (inactive); in assay [6] (setting [9]), 95%; in assay [6] (setting [10]), 80.1%. For the same molecule, in assay [2], the Her2 level is 82.5% (inactive). For the same molecule, in assay [6] (H69AR cells + 2 uM doxorubicin), the differential viability (reversal) is -14.8% (inactive). Moreover, the results for the inhibition in assay [7] and in assay [8] were 0.54% (inactive) and -0.95% (inactive), respectively.
